From ChEMBL document CHEMBL4145686, “Discovery of a Potent and Selective Steroidal Glucocorticoid Receptor Antagonist (ORIC-101)” (J Med Chem, 2018)
Activity calls are given as the source filed them. No cut-off for these calls is given here.

Assays:
[1] = Volume of distribution at steady state in mouse at 0.5 mg/kg, iv; assay type: ADME, organism-based; conditions: in vivo, read-out: Vdss
Androgen receptor [2] = target: T1, Androgen receptor (Homo sapiens, UniProt P10275); assay: Agonist activity at AR (unknown origin) expressed in human LNCaP cells incubated for 20 hrs by luciferase reporter gene assay; assay type: cell-based
T1 sequence (P10275 whole entry): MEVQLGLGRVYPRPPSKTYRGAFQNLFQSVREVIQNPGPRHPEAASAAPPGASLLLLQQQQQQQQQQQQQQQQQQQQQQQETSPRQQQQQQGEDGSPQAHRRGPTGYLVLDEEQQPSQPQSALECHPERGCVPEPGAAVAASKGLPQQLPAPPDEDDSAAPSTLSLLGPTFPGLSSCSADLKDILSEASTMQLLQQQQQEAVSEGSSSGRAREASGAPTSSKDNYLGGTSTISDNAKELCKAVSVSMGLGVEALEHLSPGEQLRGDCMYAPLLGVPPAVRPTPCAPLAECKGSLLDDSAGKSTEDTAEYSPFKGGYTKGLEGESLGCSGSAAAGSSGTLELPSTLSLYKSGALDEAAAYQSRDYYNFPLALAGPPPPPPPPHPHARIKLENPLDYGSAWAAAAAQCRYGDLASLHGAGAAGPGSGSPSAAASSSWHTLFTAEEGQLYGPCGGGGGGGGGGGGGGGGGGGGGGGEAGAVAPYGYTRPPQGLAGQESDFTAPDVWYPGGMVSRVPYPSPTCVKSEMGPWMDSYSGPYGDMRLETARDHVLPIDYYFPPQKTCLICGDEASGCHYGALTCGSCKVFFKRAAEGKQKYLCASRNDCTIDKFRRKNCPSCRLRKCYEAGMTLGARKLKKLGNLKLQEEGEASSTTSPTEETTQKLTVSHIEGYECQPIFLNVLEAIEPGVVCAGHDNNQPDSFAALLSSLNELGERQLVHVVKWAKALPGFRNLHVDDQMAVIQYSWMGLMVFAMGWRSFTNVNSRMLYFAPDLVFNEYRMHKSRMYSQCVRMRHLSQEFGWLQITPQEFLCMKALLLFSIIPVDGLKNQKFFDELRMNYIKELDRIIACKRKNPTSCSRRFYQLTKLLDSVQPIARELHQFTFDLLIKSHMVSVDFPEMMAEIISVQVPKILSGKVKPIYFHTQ

[3] = Oral bioavailability in mouse at 5 mg/kg; assay type: ADME, organism-based; conditions: in vivo
Glucocorticoid receptor [4] = target: T2, Glucocorticoid receptor (Homo sapiens, UniProt P04150); assay: Antagonist activity at GR in human PBMC assessed as reduction in dexamethasone-induced GILZ gene expression incubated for 6 hrs by RT-qPCR method; assay type: cell-based
T2 sequence (P04150 whole entry): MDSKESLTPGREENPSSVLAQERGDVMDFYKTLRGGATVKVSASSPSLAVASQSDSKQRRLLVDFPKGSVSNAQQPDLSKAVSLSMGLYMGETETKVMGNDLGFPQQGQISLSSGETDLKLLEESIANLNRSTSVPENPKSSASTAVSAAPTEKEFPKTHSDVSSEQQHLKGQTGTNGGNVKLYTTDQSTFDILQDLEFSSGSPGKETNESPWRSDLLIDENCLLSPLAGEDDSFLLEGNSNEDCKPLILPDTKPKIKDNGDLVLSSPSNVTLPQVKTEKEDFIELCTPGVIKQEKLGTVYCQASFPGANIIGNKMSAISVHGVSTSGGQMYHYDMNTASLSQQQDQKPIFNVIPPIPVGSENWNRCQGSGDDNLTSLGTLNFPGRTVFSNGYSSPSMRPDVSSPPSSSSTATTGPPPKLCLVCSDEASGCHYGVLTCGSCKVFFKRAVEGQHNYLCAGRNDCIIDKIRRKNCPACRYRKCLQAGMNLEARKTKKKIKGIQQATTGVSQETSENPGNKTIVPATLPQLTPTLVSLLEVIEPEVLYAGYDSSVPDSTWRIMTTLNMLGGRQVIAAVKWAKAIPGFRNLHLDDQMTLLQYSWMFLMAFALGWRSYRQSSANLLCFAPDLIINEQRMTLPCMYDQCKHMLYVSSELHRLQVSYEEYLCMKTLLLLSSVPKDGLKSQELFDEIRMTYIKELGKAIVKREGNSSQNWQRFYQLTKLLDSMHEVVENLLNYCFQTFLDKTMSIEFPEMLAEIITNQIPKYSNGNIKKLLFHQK

Glucocorticoid receptor [5] = target: T2, Glucocorticoid receptor; assay: (§1) Antagonist activity at GR in human OVCAR5 assessed as reduction in dexamethasone-induced FKBP5 gene expression incubated for 24 hrs by RT-qPCR method
[6] = target: T3, Glucocorticoid receptor (Homo sapiens) (UniProt P04150); assay: as §1
T3 sequence (whole entry): T2 sequence (P04150 whole entry)

OVCAR-5 [7] = assay: Potentiation of gemcitabine-induced antitumor activity against human OVCAR5 cells xenografted in chronic cortisol treated nude mouse assessed as reduction in tumor volume at 75 mg/kg, po BID dosed via gavage co-treated with gencitabine at 100 mg/kg dosed every 3 days for 4 doses; assay type: functional, organism-based
In short: (§2)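 Cortisol given in drinking water at 100 mg/L before tumor implantation and throughout the study. Mice bearing established OVCAR5 xenografts, n = 10 per group. Gemcitabine 100 mg/kg and carboplatin 60 mg/kg given every 3 days for 4 doses. Antagonist given at 75 mg/kg twice daily by oral gavage for the whole study. Tumor volume tracked, mean ± SEM, with significance assessed on day 21.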

OVCAR-5 [8] = assay: Antitumor activity against human OVCAR5 cells xenografted in chronic cortisol treated nude mouse assessed as reduction in tumor volume at 75 mg/kg, po BID dosed via gavage; assay type: functional, organism-based; in short: as §2
Estrogen receptor = target: T4, Estrogen receptor (Homo sapiens, UniProt P03372); assay: Binding affinity to untagged human recombinant full length ERalpha expressed in insect cells up to 1 uM by Fluormone ES2 Green displacement based assay
T4 sequence (P03372 whole entry): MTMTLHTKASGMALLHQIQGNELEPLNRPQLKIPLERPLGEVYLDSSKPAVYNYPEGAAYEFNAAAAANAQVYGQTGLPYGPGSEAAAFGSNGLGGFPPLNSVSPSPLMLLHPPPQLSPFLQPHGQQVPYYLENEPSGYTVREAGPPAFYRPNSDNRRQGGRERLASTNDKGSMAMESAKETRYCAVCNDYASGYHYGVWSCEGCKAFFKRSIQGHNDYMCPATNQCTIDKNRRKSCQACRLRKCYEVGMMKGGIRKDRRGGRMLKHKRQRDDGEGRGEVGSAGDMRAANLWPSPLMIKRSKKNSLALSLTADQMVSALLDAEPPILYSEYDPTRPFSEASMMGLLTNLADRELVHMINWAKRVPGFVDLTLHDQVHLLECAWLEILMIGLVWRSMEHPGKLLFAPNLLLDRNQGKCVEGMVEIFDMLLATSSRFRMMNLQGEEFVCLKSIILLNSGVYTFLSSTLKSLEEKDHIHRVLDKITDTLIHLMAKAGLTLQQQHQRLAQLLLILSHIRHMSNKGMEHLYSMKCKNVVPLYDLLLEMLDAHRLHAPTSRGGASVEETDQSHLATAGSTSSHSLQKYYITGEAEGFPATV

[9] = Half life in mouse at 0.5 mg/kg, iv; assay type: ADME, organism-based; conditions: in vivo
Androgen receptor [10] = target: T1, Androgen receptor; assay: Agonist activity at AR in human MDA-MB-453 cells assessed as increase in […] gene expression at 111 to 333 nM incubated for 24 hrs by RT-qPCR method; assay type: cell-based; conditions: mda-mb-453, 24 h, 0.333 µM

SMILES: CC(C)N(C)c1ccc([C@H]2C[C@@]3(C)[C@@H](CC[C@@]3(O)C#CC(C)(C)C)[C@@H]3CCC4=CC(=O)CC[C@@H]4[C@H]32)cc1
- Vd [1]: 5.01 L/kg
- EC50 (Androgen receptor [2]): > 2500 nM
- bioavailability [3]: 21%
- IC50 (Glucocorticoid receptor [4]): 24.9 nM
- IC50 (Glucocorticoid receptor [5]): 17.2 nM
- inhibition [6]: Dose-dependent effect
- Activity (OVCAR-5 [7]): Active
- TGI (OVCAR-5 [8]): inactive
- Activity (Estrogen receptor): Not Active
- half-life [9]: 290 min
- Activity (Androgen receptor [10]): Not Active
